Measurements as given in ChEMBL document CHEMBL1649224, “Involvement of pmrAB and phoPQ in polymyxin B adaptation and inducible resistance in non-cystic fibrosis clinical isolates of Pseudomonas aeruginosa” (2009).
Calls of active or inactive are those of the source. The calls are words filed in the database; no cut-off is given here.

Columns and labels:
Pseudomonas aeruginosa [1] = assay: Antibacterial activity against Pseudomonas aeruginosa isolate 19BR by Etest; format: functional
Pseudomonas aeruginosa [2] = assay: Antibacterial activity against Pseudomonas aeruginosa isolate 9BR by Etest; format: functional
Pseudomonas aeruginosa [3] = assay: Antibacterial activity against Pseudomonas aeruginosa isolate 213BR by Etest; format: functional
Pseudomonas aeruginosa [4] = assay: Antibacterial activity against Pseudomonas aeruginosa isolate 213BR by Etest in presence of beta-lactamase inhibitor Tazobactam; format: functional
Pseudomonas aeruginosa [5] = assay: Antibacterial activity against Pseudomonas aeruginosa isolate 9BR by Etest in presence of beta-lactamase inhibitor Tazobactam; format: functional
Pseudomonas aeruginosa [6] = assay: Antibacterial activity against Pseudomonas aeruginosa isolate 19BR by Etest in presence of beta-lactamase inhibitor Tazobactam; format: functional
Pseudomonas aeruginosa [7] = assay: Antibacterial activity against Pseudomonas aeruginosa isolate 9BR assessed as lowest concentration at which no growth observed after 48 hrs by broth microdilution method; format: functional, organism-based
Pseudomonas aeruginosa [8] = assay: Antibacterial activity against Pseudomonas aeruginosa isolate 19BR assessed as growth after the skipped wells was observed after 48 hrs by broth microdilution method; format: functional, organism-based
Pseudomonas aeruginosa [9] = assay: Antibacterial activity against Pseudomonas aeruginosa isolate 213BR assessed as lowest concentration at which no growth observed after 48 hrs by broth microdilution method; format: functional, organism-based
Outline: (§1)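 Broth microdilution per CLSI M7-A6/M100-S15 in cation-adjusted Mueller-Hinton broth, 37°C, 48 h; polymyxin B 0.03 to 32 μg/ml, triplicate runs per isolate. Liberal MIC read as the lowest-concentration well without visible growth; skipped wells (isolated no-growth wells below wells with growth) noted.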

Pseudomonas aeruginosa [10] = assay: Antibacterial activity against Pseudomonas aeruginosa isolate 19BR assessed as lowest concentration at which no growth observed after 48 hrs by broth microdilution method; format: functional, organism-based; outline: as §1
Pseudomonas aeruginosa [11] = assay: Antibacterial activity against Pseudomonas aeruginosa isolate 9BR assessed as growth after the skipped wells was observed after 48 hrs by broth microdilution method; format: functional, organism-based
Pseudomonas aeruginosa [12] = assay: Antibacterial activity against Pseudomonas aeruginosa isolate 213BR assessed as growth after the skipped wells was observed after 48 hrs by broth microdilution method; format: functional, organism-based
Pseudomonas aeruginosa [13] = assay: Increase in PA4773 gene expression in Pseudomonas aeruginosa isolate 19BR at 2 ug/ml by quantitative PCR analysis; format: functional, organism-based
Outline: (§2)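 Cells from MIC plate wells regrown in cation-adjusted Mueller-Hinton broth with 0, 0.125 or 2 μg/ml polymyxin B at 37°C with shaking to OD600 0.5. Total RNA (4 μg) reverse-transcribed for qPCR of phoQ, arnB and PA4773, with rpsL as control. Expression is relative to untreated PAO1; triplicate biological repeats, each at least in duplicate.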

Pseudomonas aeruginosa [14] = assay: Antimicrobial activity against Pseudomonas aeruginosa isolate 19BR assessed as outer membrane permeabilization by fluorescence spectrophotometer using NPN fluorescent probe; format: functional, organism-based
Outline: (§3)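 Cells grown in cation-adjusted Mueller-Hinton broth with 0, 0.125 or 2 μg/ml polymyxin B (preincubation), subcultured 1:100 to mid-log, washed, resuspended to OD600 0.5 in 5 mM HEPES pH 7.2 with 5 μM CCCP. NPN 10 μM final added for baseline. Polymyxin B then added at 0.25–64 μg/ml final; fluorescence ex 350/em 420 nm.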

Pseudomonas aeruginosa [15] = assay: Increase in arnB gene expression in compound-resistant Pseudomonas aeruginosa isolate 9BR by quantitative PCR analysis; format: functional, organism-based
Outline: (§4)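 Cells taken from MIC-plate wells at 0, 0.125 or 2 μg/ml polymyxin B, regrown in 10 ml CAMHB at the same level, shaken at 37°C to OD600 0.5. Total RNA (4 μg) reverse-transcribed; qPCR normalised to rpsL and expressed relative to PAO1 without polymyxin B. Triplicate cultures on separate days from individual MIC plates, each run at least in duplicate.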

Pseudomonas aeruginosa [16] = assay: Increase in arnB gene expression in Pseudomonas aeruginosa isolate 213BR at 2 ug/ml by quantitative PCR analysis; format: functional, organism-based; outline: as §2
Pseudomonas aeruginosa [17] = assay: Effect on phoQ gene expression in Pseudomonas aeruginosa PAO1 at 2 ug/ml by quantitative PCR analysis; format: functional, organism-based; outline: as §2
Pseudomonas aeruginosa [18] = assay: Increase in phoQ gene expression in Pseudomonas aeruginosa isolate 213BR at 2 ug/ml by quantitative PCR analysis; format: functional, organism-based; outline: as §2
Pseudomonas aeruginosa [19] = assay: Antimicrobial activity against Pseudomonas aeruginosa isolate 9BR assessed as outer membrane permeabilization by fluorescence spectrophotometer using NPN fluorescent probe; format: functional, organism-based; outline: as §3
Pseudomonas aeruginosa [20] = assay: Antimicrobial activity against Pseudomonas aeruginosa PAO1 assessed as outer membrane permeabilization by fluorescence spectrophotometer using NPN fluorescent probe; format: functional, organism-based; outline: as §3
Pseudomonas aeruginosa [21] = assay: Antimicrobial activity against Pseudomonas aeruginosa isolate 9BR assessed as inhibition of growth at 0.25 ug/ml after 24 hrs; format: functional, organism-based
Pseudomonas aeruginosa [22] = assay: Antimicrobial activity against Pseudomonas aeruginosa PAO1 assessed as outer membrane permeabilization at 4 ug/ml by fluorescence spectrophotometer using NPN fluorescent probe; format: functional, organism-based; outline: as §3
Pseudomonas aeruginosa [23] = assay: Increase in PA4773 gene expression in Pseudomonas aeruginosa isolate 213BR at 2 ug/ml by quantitative PCR analysis; format: functional, organism-based; outline: as §2
Pseudomonas aeruginosa [24] = assay: Antimicrobial activity against Pseudomonas aeruginosa isolate 9BR assessed as outer membrane permeabilization at => […] ug/ml by fluorescence spectrophotometer using NPN fluorescent probe; format: functional, organism-based
Pseudomonas aeruginosa [25] = assay: Antimicrobial activity against Pseudomonas aeruginosa isolate 19BR assessed as inhibition of growth at 2 ug/ml after 24 hrs; format: functional, organism-based
Outline: (§5)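 Growth curves run in triplicate: overnight cultures diluted 1:20 into cation-adjusted Mueller-Hinton broth with 0, 0.125 or 2 μg/ml polymyxin B; OD600 read every 20 min for 24 h.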

Pseudomonas aeruginosa [26] = assay: Effect on PA4773 gene expression in Pseudomonas aeruginosa PAO1 at 2 ug/ml by quantitative PCR analysis; format: functional, organism-based; outline: as §2
Pseudomonas aeruginosa [27] = assay: Increase in phoQ gene expression in Pseudomonas aeruginosa isolate 19BR at 2 ug/ml by quantitative PCR analysis; format: functional, organism-based; outline: as §2
Pseudomonas aeruginosa [28] = assay: Effect on arnB gene expression in Pseudomonas aeruginosa PAO1 at 2 ug/ml by quantitative PCR analysis; format: functional, organism-based; outline: as §2
Pseudomonas aeruginosa [29] = assay: Antimicrobial activity against Pseudomonas aeruginosa PAO1 assessed as outer membrane permeabilization at 0.125 ug/ml by fluorescence spectrophotometer using NPN fluorescent probe; format: functional, organism-based; outline: as §3
Pseudomonas aeruginosa [30] = assay: Antimicrobial activity against Pseudomonas aeruginosa isolate 213BR assessed as inhibition of growth at 2 ug/ml after 24 hrs; format: functional, organism-based; outline: as §5
Pseudomonas aeruginosa [31] = assay: Increase in arnB gene expression in Pseudomonas aeruginosa isolate 19BR at 2 ug/ml by quantitative PCR analysis; format: functional, organism-based; outline: as §2
Pseudomonas aeruginosa [32] = assay: Antimicrobial activity against 2 ug/ml compound pretreated Pseudomonas aeruginosa isolate 19BR assessed as outer membrane permeabilization at 8 ug/ml by fluorescence spectrophotometer using NPN fluorescent probe; format: functional, organism-based; outline: as §3
Pseudomonas aeruginosa [33] = assay: Antimicrobial activity against 2 ug/ml compound pretreated Pseudomonas aeruginosa isolate 9BR assessed as outer membrane permeabilization at 8 ug/ml by fluorescence spectrophotometer using NPN fluorescent probe; format: functional, organism-based; outline: as §3
Pseudomonas aeruginosa [34] = assay: Increase in PA4773 gene expression in compound-resistant Pseudomonas aeruginosa isolate 9BR by quantitative PCR analysis; format: functional, organism-based; outline: as §4
Pseudomonas aeruginosa [35] = assay: Antimicrobial activity against Pseudomonas aeruginosa isolate 19BR assessed as outer membrane permeabilization at => 8 ug/ml by fluorescence spectrophotometer using NPN fluorescent probe; format: functional, organism-based; outline: as §3

## CO/N=C(\C(=O)N[C@@H]1C(=O)N2C(C(=O)[O-])=C(C[N+]3(C)CCCC3)CS[C@H]12)c1csc(N)n1 [CEFEPIME]
Pseudomonas aeruginosa [1]
  MIC: > 256 mg/L
Pseudomonas aeruginosa [2]
  MIC: > 256 mg/L
Pseudomonas aeruginosa [3]
  MIC: > 256 mg/L

## CC(C)(O/N=C(\C(=O)N[C@@H]1C(=O)N2C(C(=O)[O-])=C(C[n+]3ccccc3)CS[C@H]12)c1csc(N)n1)C(=O)O [CEFTAZIDIME]
Pseudomonas aeruginosa [1]
  MIC: > 256 mg/L
Pseudomonas aeruginosa [2]
  MIC: > 256 mg/L
Pseudomonas aeruginosa [3]
  MIC: > 256 mg/L

## O=C(O)c1cn(C2CC2)c2cc(N3CCNCC3)c(F)cc2c1=O [CIPROFLOXACIN]
Pseudomonas aeruginosa [1]
  MIC: > 32 mg/L
Pseudomonas aeruginosa [2]
  MIC: > 32 mg/L
Pseudomonas aeruginosa [3]
  MIC: > 32 mg/L

## C[C@@H](O)[C@H]1C(=O)N2C(C(=O)O)=C(S[C@@H]3CN[C@H](C(=O)N(C)C)C3)[C@H](C)[C@H]12 [MEROPENEM]
Pseudomonas aeruginosa [1]
  MIC: > 32 mg/L
Pseudomonas aeruginosa [2]
  MIC: > 32 mg/L
Pseudomonas aeruginosa [3]
  MIC: > 32 mg/L

## CCN1CCN(C(=O)N[C@@H](C(=O)N[C@@H]2C(=O)N3[C@@H]2SC(C)(C)[C@@H]3C(=O)O)c2ccccc2)C(=O)C1=O [PIPERACILLIN]
Pseudomonas aeruginosa [4]
  MIC: 96 mg/L
Pseudomonas aeruginosa [5]
  MIC: 96 mg/L
Pseudomonas aeruginosa [6]
  MIC: 64 mg/L

## COLISTIN
Pseudomonas aeruginosa [7]
  MIC: 32 mg/L
Pseudomonas aeruginosa [8]
  MIC: 4 mg/L
Pseudomonas aeruginosa [9]
  MIC: 2 mg/L
Pseudomonas aeruginosa [10]
  MIC: 4 mg/L
Pseudomonas aeruginosa [11]
  MIC: 32 mg/L
Pseudomonas aeruginosa [12]
  MIC: 32 mg/L

## POLYMYXIN B
Pseudomonas aeruginosa [7]
  MIC: 64 mg/L
Pseudomonas aeruginosa [1]
  MIC: 1.5 mg/L
Pseudomonas aeruginosa [13]
  Activity: Active
Pseudomonas aeruginosa [14]
  Activity: Dose-dependent effect
Pseudomonas aeruginosa [8]
  MIC: 8 mg/L
Pseudomonas aeruginosa [9]
  MIC: 0.5 mg/L
Pseudomonas aeruginosa [15]
  Activity: Dose-dependent effect
Pseudomonas aeruginosa [16]
  Activity: Active
Pseudomonas aeruginosa [17]
  Activity: inactive
Pseudomonas aeruginosa [18]
  Activity: Active
Pseudomonas aeruginosa [10]
  MIC: 0.25 mg/L
Pseudomonas aeruginosa [19]
  Activity: Dose-dependent effect
Pseudomonas aeruginosa [20]
  Activity: Dose-dependent effect
Pseudomonas aeruginosa [21]
  inhibition: inactive
Pseudomonas aeruginosa [11]
  MIC: 64 mg/L
Pseudomonas aeruginosa [22]
  Activity: Active
Pseudomonas aeruginosa [23]
  Activity: Active
Pseudomonas aeruginosa [24]
  Activity: Active
Pseudomonas aeruginosa [25]
  TIME: 6 h
Pseudomonas aeruginosa [26]
  Activity: inactive
Pseudomonas aeruginosa [27]
  Activity: Active
Pseudomonas aeruginosa [28]
  Activity: inactive
Pseudomonas aeruginosa [29]
  Activity: Active
Pseudomonas aeruginosa [30]
  TIME: 4 h
Pseudomonas aeruginosa [31]
  Activity: Active
Pseudomonas aeruginosa [32]
  Activity: inactive
Pseudomonas aeruginosa [33]
  Activity: inactive
Pseudomonas aeruginosa [2]
  MIC: 4 mg/L
Pseudomonas aeruginosa [34]
  Activity: Dose-dependent effect
Pseudomonas aeruginosa [3]
  MIC: 1.5 mg/L
Pseudomonas aeruginosa [12]
  MIC: 8 mg/L
Pseudomonas aeruginosa [35]
  Activity: Active
